# T cell modulator: T cell immune modulation candidate | 330,000 tested, 0.068% active | 2C CD8+ T cell-vesicle binding, flow cytometry; stronger effect = lower value | response (vesicle binding), % at 7 µM;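 active means response, share of CD8 T cells binding vesicles, and their 90th percentile fluorescence all below set limits, cut at about 80% in these data, passing the limit was not always enough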;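 further: values below 100% mean blocked vesicle binding to the CD8+ T cells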
#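 Also added: QL9-peptide-loaded Drosophila micro-vesicles bearing Ld, ICAM-1 and B7-1; Test system: purified 2C TCR transgenic mouse naive CD8+ T cells; Measured by: cytometric PE anti-B7-1 and Alexa647 anti-CD8 signals after 1% paraformaldehyde fixation; Timing: binding step 1.5 h, 37 °C, antibody labelling 20 min, ice.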
# CTSL1 counter: cathepsin L1 inhibition, PFM18AAP counter-screen | recombinant F. hepatica cathepsin L1, Z-Leu-Arg-MCA fluorescence | inhibition, % at 5.96 µM | 300,000 tested, 0.49% active | AID 1906;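 active means inhibition above the mean of all tested compounds plus 3 SD, set per screening campaign, cut at about 17% in these data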;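 further: 0% = plate median of test compound wells and 100% = 1 µM Z-Phe-Ala-diazomethylketone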
# IMP-1 inh: inhibitors of Pseudomonas aeruginosa IMP-1 metallo-beta-lactamase. purified IMP-1, nitrocefin hydrolysis, epi-absorbance fluorescence. AID 1556. inhibition, % at 5.6 µM. 290,000 tested, 0.45% active;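 active means inhibition above the mean plus 3 SD of all compounds in the same screening run, cut at about 4.5% in these data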;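 further: 0% = IMP-1 with DMSO and 100% = DMSO wells lacking enzyme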
#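 System: purified IMP-1 / Input: IMP-1 dispensed at 0.2 nM / Medium: 50 mM HEPES pH 7.1, 50 µM ZnSO4, 0.05% Brij 35 / Timing: 15 min enzyme–compound preincubation, then 25 min nitrocefin reaction, 25 °C / Technique: plate fluorescence quenching by hydrolysis product, ex 480/em 530 nm / Repeats: singlicate testing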
# pCIP destab: p/CIP protein destabilization; Q05BA5; F442A p/CIP-EGFP cells, EGFP fluorescence, 16 h; decrease of EGFP signal, % at 10 µM; 290,000 tested, 0.01% active;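 active means EGFP signal decrease of at least 30% at 10 µM or well 3 SD below plate mean, unless failing retest; inactive means the rest, including hits failing retest or dose response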
# SUMO HTRF inh: SUMOylation inhibition; AID 2006; HTRF SUMOylation assay, SAE1/SAE2 + UBC9, in vitro; P63279; 290,000 tested, 0.36% active; inhibition, % at 35 µM; in the data active means inhibition above about 50%, passing the limit was not always enough
# Target sequence (P63279 whole entry, looked up): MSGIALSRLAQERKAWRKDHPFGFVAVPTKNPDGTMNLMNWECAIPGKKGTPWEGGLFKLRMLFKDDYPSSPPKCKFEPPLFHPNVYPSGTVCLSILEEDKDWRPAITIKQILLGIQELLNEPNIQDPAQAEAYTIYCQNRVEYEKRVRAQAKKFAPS
# VIM-2 inhibitor: blocks Pseudomonas aeruginosa VIM-2 metallo-beta-lactamase; 290,000 tested, 0.89% active; purified VIM-2, nitrocefin hydrolysis, epi-absorbance fluorescence; inhibition, % at 5.6 µM;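 active means inhibition above the mean of all tested compounds plus 3 SD, cutoff set per screening run, cut at about 7.5% in these data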;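 further: red hydrolysis product quenches plate fluorescence so inhibitors raise well fluorescence; 0% = enzyme with DMSO and 100% = DMSO without enzyme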
# * marks the source's active call; other numbers are inactive results; i = inactive; x = not tested or not shown. Shown are actives, neighbours in structure and some others; about 1.9% of the full set was active somewhere.
SMILES,T cell modulator,CTSL1 counter,IMP-1 inh,pCIP destab,SUMO HTRF inh,VIM-2 inhibitor
O=[N+]([O-])c1ccc(-n2nnnc2-c2ccccc2)c([N+](=O)[O-])c1,467.6,20.4*,-4.7,-9.2,11.5,-2.0
CC(=O)c1cccc(NC(=O)CCCCCn2nnc3ccccc3c2=O)c1,227.5,x,-5.5,-0.6,4.0,-2.5
Nn1c(-c2ccc(F)cc2)nc2ccccc2c1=O,231.6,0.0,-3.3,-5.7,8.5,-0.7
O=C1Nc2cc(C(=O)NCC3CCCO3)ccc2S/C1=C/c1ccccc1F (stereo not given),343.4,-1.8,-3.7,0.7,3.8,1.4
Cc1ccccc1C(=O)Nc1nnc(S(=O)(=O)N(C)Cc2ccco2)s1,612.3,0.1,-3.0,5.8,0.6,9.8*
Cc1cc(NC(=O)c2ccc3c(c2)OCO3)no1,430.3,-2.3,4.7*,-5.4,2.6,1.2
O=[N+]([O-])c1ccc(Nc2ccccc2)c2nonc12,145.7,9.0,-4.4,1.0,12.2,-3.2
O=C(Nc1cccs1)Nc1ccccc1Cl,314.5,8.0,-2.0,-28.1,0.9,-0.8
CCCN1CCN(CCCNC(=O)c2cc3c(=O)[nH]c4ccccc4c3s2)CC1,576.4,-2.1,-1.6,-6.9,-2.6,10.2*
COC(=O)c1cc(C)nc2c1C(=O)C(=O)C=C2N1CCOCC1,238.9,109.7*,-5.2,4.2,98.7*,-3.1
CN(C)c1cccc2c(S(=O)(=O)N3CCCC3)cccc12,127.6,8.7,-1.2,-16.5,51.3*,-1.0
CSc1nnc(CSc2cc(C)nc(N(C)C)n2)o1,222.1,-3.5,-0.6,-13.8,-10.7,2.7
O=Cc1cc2ccccc2nc1SCc1ccc(Cl)c(Cl)c1,545.6,-3.9,4.7*,-7.5,-14.4,-0.6
Cc1cccc(C(=O)NC(=S)Nc2ccc(S(=O)(=O)N3CCCCC3)cc2)c1,163.3,2.4,-3.6,0.7,-10.4,-3.4
S=C(Nc1ccc2cn[nH]c2c1)Nc1ccccc1Cl,157.9,-2.7,-2.1,1.9,87.9*,-1.1
CC1CCN(CCNC(=O)C2CCCN(S(=O)(=O)c3cccc4nonc34)C2)CC1 (stereo not given),194.0,24.1*,-2.6,2.0,3.4,-4.1
O=C(COC(=O)CNC(=O)C1CCCCC1)Nc1ccc2ccccc2c1,604.0,27.2*,-2.9,-0.3,12.7,-5.4
NC(=O)c1oc2ccccc2c1NC(=O)c1ccc([N+](=O)[O-])o1,367.3,26.0*,-1.7,-3.3,10.8,-0.6
COC(=O)CCC(=O)Nc1ccc(S(=O)(=O)Nc2nc(C)cc(C)n2)cc1,341.9,-4.0,4.8*,-9.1,1.8,-0.3
CC1CCN(C(=O)COC(=O)CCCN2C(=O)c3cccc4cccc(c34)C2=O)CC1,0.0*,x,-0.2,-12.0,19.3,1.6
CC(C)(C)C1CCC(=NNC(=S)Nc2cccnc2)CC1 (stereo not given),503.9,19.1*,-4.0,-1.5,-53.1,-3.2
O=C(N/N=C/c1cccc(F)c1)c1cc(-c2ccco2)nc2ccccc12,394.4,-4.1,-2.7,-3.3,79.2*,-1.1
CCCCc1ncc(CN2CCC(n3nccc3NC(=O)c3ccccc3Cl)CC2)[nH]1,289.9,0.5,0.1,-12.1,0.1,-1.2
CCN1CCN(Cc2c(O)ccc3c2O/C(=C\C=C\c2ccccc2OC)C3=O)CC1,279.2,4.2,27.6*,-11.8,17.9,4.7
O=C(Nc1ccc(Cl)cc1)OCc1cn(-c2ccccc2)nn1,301.6,-4.6,7.5*,6.6,-3.2,-3.4
SMILES,T cell modulator,CTSL1 counter,IMP-1 inh,pCIP destab,SUMO HTRF inh,VIM-2 inhibitor
CCCNC(=O)N1CCN(S(C)(=O)=O)CC1,240.2,-1.9,-3.7,-8.1,10.6,-1.4
COc1ccc(CCN(C)C(=O)Cc2ccc(-c3ccccc3)cc2)cc1OC,270.3,2.1,8.5*,-34.1,10.7,-2.0
COc1cc(/C=C2\CCC/C(=C\c3ccc(O)c(OC)c3)C2=O)ccc1O,105.1,5.9,-0.1,0.4,-12.0,11.3*
NC(=S)N/N=C/c1ccc2ccccc2c1,218.3,3.7,-3.7,-3.7,4.4,-3.6
O=C(NCc1csc(-c2cccs2)n1)c1cccc(Cl)c1,591.2,-0.4,-0.7,-1.3,10.3,-1.6
CCN(c1ccccc1)S(=O)(=O)c1ccc(Oc2ccc(C(C)=O)cc2OC)nc1,221.1,x,x,x,x,x
O=C(Nc1nc(-c2ccco2)c(-c2ccco2)s1)C1CC(=O)N(c2ccc3c(c2)OCCO3)C1 (stereo not given),232.5,0.5,-1.6,-24.1,82.9*,-3.0
CC(=O)C(C(C)=O)C1(O)C(=O)c2ccccc2C1=O,232.3,57.7*,0.8,-4.2,94.4*,-0.3
CCN1/C(=C/C(C)=O)Sc2ccc(OC)cc21,414.4,2.6,-4.8,-21.0,18.9,-3.9
O=C(CCC(F)(F)F)N1CCCC(N2CCN(c3cccc(Cl)c3)CC2)C1 (stereo not given),251.1,7.5,-2.5,x,x,-2.6
O=C(CSc1nnnn1-c1ccccc1)NC(=O)Nc1ccc2c(c1)OCCO2,132.6,7.0,5.6*,8.4,19.9,1.1
CC(C)CC(C(=O)OCC(=O)c1c(N)n(C)c(=O)n(C)c1=O)N1C(=O)C2CC=CCC2C1=O (stereo not given),182.4,8.5,-0.9,-4.9,2.1,-1.5
Cn1nccc1C(=O)N(CCN1CCCCC1)CC1CCCN(C2CCCC2)C1 (stereo not given),581.5,-0.5,-1.4,0.0,11.2,-3.0
CCn1c2ccc(C)cc2c2nnc(SCCN3CCOCC3)nc21,511.3,7.1,-1.5,-13.5,9.4,10.6*
CCOc1cc(C(=O)NC(C)CCc2ccccc2)cc(OCC)c1OCC (stereo not given),210.9,0.6,-0.6,-11.9,-4.7,-0.7
Cc1ccc2c(cnn2C(=O)CCCC(=O)NCc2ccc(F)cc2)c1,656.9,87.1*,-2.2,0.4,0.4,-5.7
c1ccc2c(c1)Cc1cc3ccccc3nc1-2,164.8,-2.0,-2.7,-19.9,-2.4,6.8
CC(C)CC(=O)Nc1ccc(S(=O)(=O)Nc2nccs2)cc1,226.3,0.8,-4.3,0.8,5.4,-0.3
CC1=C(C#N)C(/C=N/OCc2ccc(Cl)cc2)CC(=O)N1 (stereo not given),354.3,-1.5,-2.2,3.0,0.3,8.8*
Cc1ccc(-c2cc(C(=O)N/N=C/c3ccco3)n[nH]2)s1,246.5,1.5,-4.7,-2.3,63.2*,-4.5
COc1ccccc1P(=O)(Cc1ccccc1[N+](=O)[O-])c1ccccc1 (stereo not given),297.3,0.0,-2.8,-0.2,4.7,-2.6
CC(C)N1CCN(CCCc2ccccc2)CC1CCO (stereo not given),229.6,0.2,-2.9,-13.1,2.9,-2.1
O=C(NCc1ccncc1)c1nc(-c2ccc(C(F)(F)F)cc2)no1,586.4,0.6,-2.5,2.8,7.1,-2.3
CC1=N/C(=C/c2cc(Br)cc(Br)c2O)C(=O)O1,216.1,-2.4,-0.1,-1.3,-4.8,1.5
COc1cc(/C=C/C(=O)O)cc(S(=O)(=O)Nc2ccc3[nH]c(=O)[nH]c3c2)c1OC,432.3,-1.0,-2.4,1.1,-3.2,-3.4

# Screening results: PubChem, several laboratories
